This note sets out measurements from ChEMBL document CHEMBL3526095, “Characterization of the in vitro and in vivo metabolism and disposition and cytochrome P450 inhibition/induction profile of saxagliptin in human” (Drug Metab Dispos, 2012).

One may read the bioavailability as dose-corrected exposure relative to a reference, in per cent. Low values mean poor availability, high ones good availability. A word on the pIC50: it is the negative decadic logarithm of the IC50, by convention in mol/L.

Structures are written as SMILES. pIC50: −log10 of the molar value.

In one data set the target is Cytochrome P450 3A5 (Homo sapiens, UniProt P20815). Nature of the data set: Drug metabolism assessed as human CYP3A5-mediated 5-hydroxy saxagliptin formation at 10 uM after 30 mins by LC-MS/MS analysis. The format is ADME. As to conditions: recombinant enzyme, 0.5 h; call rule not given here.
A short description of data set [1]: Oral bioavailability in dog. It is filed as ADME, organism-based, Canis lupus familiaris. As to conditions: in vivo.
The test system of data set [2] is Hepatocyte. Put plainly: Induction of CYP2B6 mRNA expression in human hepatocytes assessed as bupropion hydroxylation up to 25 uM by LC-MS/MS analysis. The format is ADME, cell-based. The procedure, abridged:
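Freshly isolated primary human hepatocytes from three donors were dosed once daily for 3 consecutive days at 0.2, 1, 5 and 25 µM, with 0.1% DMSO as vehicle control and phenobarbital 1000 µM as the CYP2B6 inducer control. Microsomes were then incubated with 250 µM bupropion at 0.02 mg/ml protein, and metabolite formed was measured by LC-MS/MS. Fold induction is relative to DMSO.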

Data set [3] is described as follows: Drug metabolism in human assessed as parent compound level in urine at 50 mg, po after up to 168 hrs by LC-MS/MS analysis. The format is ADME, organism-based. As to conditions: in vivo. The procedure, abridged: (§1)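 Single 50-mg oral solution dose of [14C]saxagliptin (91.5 µCi) given to healthy male subjects after a 10-h fast. Urine collected as 0–12 h and 12–24 h pools, then in 24-h intervals to 168 h. Saxagliptin and M2 measured by validated positive-ESI LC-MS/MS with MRM; urine standard curves 25–5000 ng/ml for saxagliptin and 50–10,000 ng/ml for M2.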

Data set [4] in a line: Drug metabolism in human assessed as parent compound level in feces at 50 mg, po after up to 168 hrs by LC-MS/MS analysis. As to conditions: read-out: Drug metabolism. The format is ADME, organism-based.
Data set [5] is described as follows: Drug metabolism in human liver microsomes assessed as compound turnover at 10 uM after 1 hr by LC-MS/MS analysis in presence of NADPH. The format is ADME. As to conditions: read-out: Drug metabolism. The procedure, abridged: (§2)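 Pooled HLM at 1 mg/ml protein, incubated with 10 µM [14C]saxagliptin and 1 mM NADPH in 100 mM phosphate buffer pH 7.4 at 37°C for 60 min. Quenched with ice-cold acetonitrile; supernatant analysed by LC-MS/MS and off-line radioanalysis.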
(In general: Liver microsomes are a subcellular fraction often used to study metabolism.)

In data set [6] the test system is Hepatocyte. Nature of the data set: Induction of CYP3A4 mRNA expression in human hepatocytes assessed as testosterone 6beta-hydroxylation up to 25 uM by LC-MS/MS analysis. It is filed as ADME, cell-based. The procedure, abridged: (§3)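 Primary hepatocytes from three donors treated once daily for 3 days: saxagliptin 0.2–25 µM, M2 0.2–100 µM, 0.1% DMSO as vehicle. Microsomal activity assayed by LC-MS/MS: phenacetin 100 µM with 0.02 mg/ml protein (CYP1A2), bupropion 250 µM with 0.02 mg/ml (CYP2B6), testosterone 200 µM with 0.01 mg/ml (CYP3A4). mRNA measured by TaqMan qPCR as 2^ΔCT relative to endogenous control and DMSO.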

Data set [7] concerns Hepatocyte. Put plainly: Cytotoxicity against human hepatocytes up to 25 uM by lactate dehydrogenase assay. The format is cell-based.
Data set [8] concerns the target T1, Cytochrome P450 3A4 (Homo sapiens, UniProt P08684). Put plainly: Drug metabolism assessed as human CYP3A4-mediated 5-hydroxy saxagliptin formation at 10 uM after 30 mins by LC-MS/MS analysis. As to conditions: recombinant enzyme, 0.5 h. It is filed as ADME.
Data set [9] relates to Hepatocyte. Put plainly: Induction of CYP1A2 mRNA expression in human hepatocytes assessed as phenacetin O-deethylation up to 25 uM by LC-MS/MS analysis. The format is ADME, cell-based. The procedure, abridged:
as §3

For a further data set, the target named is T2, Cytochrome P450 2A6 (Homo sapiens, UniProt P11509).
T2 sequence (P11509 whole entry): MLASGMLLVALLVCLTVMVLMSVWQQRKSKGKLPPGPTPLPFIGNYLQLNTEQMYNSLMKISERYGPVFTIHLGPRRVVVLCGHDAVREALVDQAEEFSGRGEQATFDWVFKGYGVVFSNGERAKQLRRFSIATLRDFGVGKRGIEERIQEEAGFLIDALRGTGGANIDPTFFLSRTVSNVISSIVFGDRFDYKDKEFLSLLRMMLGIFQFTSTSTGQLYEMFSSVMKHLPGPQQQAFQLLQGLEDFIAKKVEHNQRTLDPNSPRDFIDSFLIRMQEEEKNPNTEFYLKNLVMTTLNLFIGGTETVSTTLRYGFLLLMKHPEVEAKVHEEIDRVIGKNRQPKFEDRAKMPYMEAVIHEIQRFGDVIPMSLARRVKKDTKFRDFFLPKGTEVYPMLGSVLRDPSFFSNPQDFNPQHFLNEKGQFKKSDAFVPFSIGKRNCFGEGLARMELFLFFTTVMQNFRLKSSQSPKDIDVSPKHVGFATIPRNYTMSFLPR
Nature of the data set: Inhibition of CYP2A6 in human liver microsomes assessed as coumarin 7-hydroxylation after 3 mins by LC-MS/MS analysis in presence of NADPH. It is filed as ADME.

Data set [10] deals with T1, Cytochrome P450 3A4. Nature of the data set: Inhibition of CYP3A4 in human liver microsomes assessed as midazolam 1'-hydroxylation after 3 mins by LC-MS/MS analysis. The format is ADME.
For another data set, the target named is T3, Cytochrome P450 1A2 (Homo sapiens, UniProt P05177).
T3 sequence (P05177 whole entry): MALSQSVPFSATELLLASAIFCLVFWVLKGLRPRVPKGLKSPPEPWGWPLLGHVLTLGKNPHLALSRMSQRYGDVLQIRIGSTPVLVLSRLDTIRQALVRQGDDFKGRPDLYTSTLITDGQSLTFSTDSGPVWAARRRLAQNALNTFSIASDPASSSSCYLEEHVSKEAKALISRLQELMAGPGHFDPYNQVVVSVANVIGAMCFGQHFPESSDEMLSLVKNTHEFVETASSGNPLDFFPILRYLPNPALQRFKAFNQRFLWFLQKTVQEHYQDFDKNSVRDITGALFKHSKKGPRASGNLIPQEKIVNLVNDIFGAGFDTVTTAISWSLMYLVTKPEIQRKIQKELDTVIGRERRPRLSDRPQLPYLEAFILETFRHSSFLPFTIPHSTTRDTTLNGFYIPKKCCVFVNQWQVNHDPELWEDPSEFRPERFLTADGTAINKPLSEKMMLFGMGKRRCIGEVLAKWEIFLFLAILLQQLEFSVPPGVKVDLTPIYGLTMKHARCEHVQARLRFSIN
Nature of the data set: Inhibition of CYP1A2 in human liver microsomes assessed as phenacetin O-deethylation after 3 mins by LC-MS/MS analysis in presence of NADPH. It is filed as ADME.

The subject of data set [11] is Hepatocyte. Nature of the data set: Induction of CYP3A4 mRNA expression in human hepatocytes assessed as testosterone 6beta-hydroxylation up to 100 uM by LC-MS/MS analysis. The format is ADME, cell-based. The procedure, abridged:
as §3

Data set [12] concerns the target T1, Cytochrome P450 3A4. Put plainly: Drug metabolism assessed as human CYP3A4-mediated metabolite formation treated with 10 uM of [14C]saxagliptin after 30 mins by LC-MS/MS analysis. The format is ADME. As to conditions: recombinant enzyme, 0.5 h. The procedure, abridged:
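Expressed human CYP3A4 or CYP3A5 at 500 pmol/ml, incubated with 10 µM [14C]saxagliptin and 1 mM NADPH in 100 mM phosphate buffer pH 7.4 at 37°C for 30 min. Stopped with ice-cold acetonitrile; analysed by LC-MS/MS and off-line radioanalysis.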

Another data set relates to Liver microsome. Nature of the data set: Drug level in human liver microsomes treated with 10 uM of [14C]saxagliptin after 1 hr by LC-MS/MS analysis in presence of NADPH. The format is ADME. The procedure, abridged: as §2
Data set [13] is described as follows: Drug level in human urine treated with 50 mg, po of [14C]saxagliptin up to 168 hrs by LC-MS/MS analysis. It is filed as ADME, organism-based. As to conditions: in vivo. The procedure, abridged:
as §1

T1 sequence (P08684 whole entry): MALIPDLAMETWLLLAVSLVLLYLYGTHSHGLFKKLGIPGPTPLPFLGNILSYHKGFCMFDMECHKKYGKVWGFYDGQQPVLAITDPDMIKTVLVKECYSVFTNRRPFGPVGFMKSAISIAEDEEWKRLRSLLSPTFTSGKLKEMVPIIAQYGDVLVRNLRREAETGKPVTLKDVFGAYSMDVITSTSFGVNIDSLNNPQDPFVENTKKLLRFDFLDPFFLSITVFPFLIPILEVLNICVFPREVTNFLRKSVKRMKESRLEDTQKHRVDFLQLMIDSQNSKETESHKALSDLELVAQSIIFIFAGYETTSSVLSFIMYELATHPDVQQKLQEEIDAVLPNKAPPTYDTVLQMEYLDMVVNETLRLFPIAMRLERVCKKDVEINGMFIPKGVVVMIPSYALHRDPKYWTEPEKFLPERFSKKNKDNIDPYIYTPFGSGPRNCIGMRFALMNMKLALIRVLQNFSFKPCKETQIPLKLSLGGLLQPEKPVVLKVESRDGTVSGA
Sequence of Cytochrome P450 3A5 (P20815 whole entry): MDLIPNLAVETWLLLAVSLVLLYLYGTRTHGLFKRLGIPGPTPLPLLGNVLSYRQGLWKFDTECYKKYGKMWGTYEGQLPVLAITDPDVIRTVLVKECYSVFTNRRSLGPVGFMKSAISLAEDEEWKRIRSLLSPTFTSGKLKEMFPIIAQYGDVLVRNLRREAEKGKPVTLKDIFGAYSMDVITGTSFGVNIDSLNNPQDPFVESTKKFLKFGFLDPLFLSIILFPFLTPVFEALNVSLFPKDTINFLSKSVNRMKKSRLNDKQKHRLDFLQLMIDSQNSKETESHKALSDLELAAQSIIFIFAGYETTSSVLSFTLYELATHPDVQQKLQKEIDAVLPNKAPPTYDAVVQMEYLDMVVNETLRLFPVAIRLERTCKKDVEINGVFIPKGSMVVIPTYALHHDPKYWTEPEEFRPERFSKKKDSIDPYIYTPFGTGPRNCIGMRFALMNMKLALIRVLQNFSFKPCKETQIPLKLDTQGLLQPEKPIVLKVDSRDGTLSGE

On to `N#C[C@@H]1C[C@@H]2C[C@@H]2N1C(=O)[C@@H](N)C12CC3CC(CC(O)(C3)C1)C2` [SAXAGLIPTIN ANHYDROUS], for which the Drug metabolism result (at Cytochrome P450 3A5; in data set [3]; on Cytochrome P450 3A4 [8]) was “metabolite_detected” each time. Besides, the bioavailability in [1] came to 76%. In addition, the Activity entry was “Not Active” with Hepatocyte [2], “Not Active” in the data set with Hepatocyte [6], “Non-toxic” in the data set on Hepatocyte [7] and “Not Active” in the data set with Hepatocyte [9]. Also, the dose excreted at 168 h in [4] turned out to be 0.5%. For the same compound, the metabolised at 1 h, 10 µM in data set [5] is 32%.
As to `N#C[C@@H]1C[C@@H]2C[C@@H]2N1C(=O)[C@@H](N)C12CC3CC(O)(CC(O)(C3)C1)C2`, the pIC50 on Cytochrome P450 2A6, on Cytochrome P450 3A4 [10] and on Cytochrome P450 1A2 was under 3.70 each time. In addition, the Activity result in the data set on Hepatocyte [11] is given as “Not Active”. Moreover, the Drug metabolism entry (at Cytochrome P450 3A4 [12]; in the data set on Liver microsome; in [13]) was “metabolite_detected” throughout.
